Data reported in ChEMBL document CHEMBL3997810, “A Novel Potent Anticancer Compound Optimized from a Natural Oridonin Scaffold Induces Apoptosis and Cell Cycle Arrest through the Mitochondrial Pathway” (J Med Chem, 2017).
Calls of active or inactive are those of the source. The calls are words filed in the database; no cut-off is given here.

Tests used:
[1] = tested on: MGC-803; assay: Antiproliferative activity against human MGC803 cells after 72 hrs by MTT assay; format: functional, cell-based; details: MGC-803, 72 h
How it was run: (§1)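 MGC-803 and MCF-7 cells grown in DMEM (MCF-7 with 1× NEAA); Bel-7402 and K562 grown in RPMI 1640; all media with 10% FBS. Cells seeded at 3500/well, pre-incubated 24 h, then exposed to compounds in fresh medium (DMSO ≤0.25%) for 72 h at 37 °C. MTT read-out at 570 nm. Quadruplicate wells, repeated three times; means ± SD (n = 3).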

[2] = tested on: MCF7; assay: Antiproliferative activity against human MCF7 cells after 72 hrs by MTT assay; format: functional, cell-based; details: MCF7, 72 h; how it was run: as §1
[3] = tested on: K562; assay: Antiproliferative activity against human K562 cells after 72 hrs by MTT assay; format: functional, cell-based; details: K562, 72 h; how it was run: as §1
[4] = tested on: Bel-7402; assay: Antiproliferative activity against human Bel7402 cells after 72 hrs by MTT assay; format: functional, cell-based; details: Bel-7402, 72 h; how it was run: as §1
[5] = tested on: MCF7; assay: Cytotoxicity against human MCF7 cells at 10 to 50 uM after 24 hrs by LDH assay; format: functional, cell-based
How it was run: (§2)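 Membrane integrity assay on MCF-7 and Bel-7402 cells seeded at ~5 × 10^3 per well for 24 h, then given compounds at 10, 20 or 50 μM. Culture medium collected and assayed with CytoTox-ONE LDH reagent for 10 min, followed by stop solution. Fluorescence read at Ex 560/Em 590 nm. Expressed as percentage of unstimulated cells.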

[6] = tested on: Bel-7402; assay: Cytotoxicity against human Bel7402 cells at 10 to 50 uM after 24 hrs by LDH assay; format: functional, cell-based; how it was run: as §2
[7] = Antiproliferative activity against human KB/CP4 cells after 48 hrs by MTT assay; format: functional, cell-based; details: KB/CP4, 48 h
How it was run: (§3)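 Colorimetric MTT assay. KB-3-1, NCI-H460 and Bel-7404 cells were seeded at 4000 cells/well; resistant KB/CP4, NCI-H460/MX20 and Bel-7404/CP20 were seeded at 7000 cells/well. Cells were pre-incubated 24 h at 37 °C, 5% CO2, then exposed to a compound concentration series for 48 h with DMSO ≤0.25%. Absorbance read at 570 nm. Quadruplicate wells, three repeats; means ± SD.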

[8] = Antiproliferative activity against human NCI-H460/MX20 cells after 48 hrs by MTT assay; format: functional, cell-based; details: NCI-H460/MX20, 48 h; how it was run: as §3
[9] = tested on: BEL-7404 tumor cell line; assay: Antiproliferative activity against human Bel7404 cells after 48 hrs by MTT assay; format: functional, cell-based; details: BEL-7404, 48 h; how it was run: as §3
[10] = Selectivity ratio of IC50 for human KB/CP4 cells to IC50 for human KB-3-1 cells
[11] = tested on: KB 3-1; assay: Antiproliferative activity against human KB-3-1 cells after 48 hrs by MTT assay; format: functional, cell-based; details: KB 3-1, 48 h; how it was run: as §3
[12] = Antiproliferative activity against human BEL7404/CP20 cells after 48 hrs by MTT assay; format: functional, cell-based; details: BEL7404/CP20, 48 h; how it was run: as §3
[13] = tested on: NCI-H460; assay: Antiproliferative activity against human NCI-H460 cells after 48 hrs by MTT assay; format: functional, cell-based; details: NCI-H460, 48 h; how it was run: as §3

## C=C1C(=O)[C@]23[C@H](OC(=O)c4cccc(C)c4C)[C@H]1CC[C@H]2[C@]12C=CCC(C)(C)[C@H]1[C@H](O)[C@]3(O)OC2
[1]
  IC50: 3.78 µM
[2]
  IC50: 3.58 µM
[3]
  IC50: 1.68 µM
[4]
  IC50: 2.33 µM

## C=C1C(=O)[C@]23[C@H](OC(=O)c4cc(F)c(F)c(F)c4F)[C@H]1CC[C@H]2[C@]12C=CCC(C)(C)[C@H]1[C@H](O)[C@]3(O)OC2
[1]
  IC50: 1 µM
[2]
  IC50: 2.11 µM
[3]
  IC50: 1.83 µM
[4]
  IC50: 1.58 µM

## C=C1C(=O)[C@]23[C@H](OC(C)=O)[C@H]1CC[C@H]2[C@]12C=CCC(C)(C)[C@H]1[C@H](O)[C@]3(O)OC2
[1]
  IC50: 1.82 µM
[2]
  IC50: 2.57 µM
[3]
  IC50: 1.67 µM
[4]
  IC50: 1.67 µM

## C=C1C(=O)[C@]23[C@H](OC(=O)CCCCCCC)[C@H]1CC[C@H]2[C@]12C=CCC(C)(C)[C@H]1[C@H](O)[C@]3(O)OC2
[5]
  Activity: inactive
[1]
  IC50: 2.71 µM
[2]
  IC50: 2.44 µM
[6]
  Activity: inactive
[3]
  IC50: 3 µM
[4]
  IC50: 4.34 µM

## C=C1C(=O)[C@]23[C@H](OC(=O)c4ccccc4C(F)(F)F)[C@H]1CC[C@H]2[C@]12C=CC(=O)C(C)(C)[C@H]1[C@H](O)[C@]3(O)OC2
[1]
  IC50: 3.61 µM
[2]
  IC50: 3.84 µM
[3]
  IC50: 2.61 µM
[4]
  IC50: 2.93 µM

## C=C1C(=O)[C@]23[C@H](OC(=O)CCCC)[C@H]1CC[C@H]2[C@]12C=CCC(C)(C)[C@H]1[C@H](O)[C@]3(O)OC2
[1]
  IC50: 6.19 µM
[2]
  IC50: 2.49 µM
[3]
  IC50: 1.74 µM
[4]
  IC50: 6 µM

## C=C1C(=O)[C@]23[C@H](OC(=O)/C=C/c4cc(OC)c(OC)c(OC)c4)[C@H]1CC[C@H]2[C@]12C=CCC(C)(C)[C@H]1[C@H](O)[C@]3(O)OC2
[1]
  IC50: 3.91 µM
[2]
  IC50: 2.36 µM
[3]
  IC50: 0.55 µM
[4]
  IC50: 2.44 µM

## C=C1C(=O)[C@]23[C@H](OC(=O)/C=C/c4ccc(F)cc4)[C@H]1CC[C@H]2[C@]12C=CCC(C)(C)[C@H]1[C@H](O)[C@]3(O)OC2
[1]
  IC50: 5.11 µM
[2]
  IC50: 2.51 µM
[3]
  IC50: 1.34 µM
[4]
  IC50: 2.58 µM

## C=C1C(=O)[C@]23[C@H](OC(=O)/C=C/c4ccc(OC)cc4)[C@H]1CC[C@H]2[C@]12C=CCC(C)(C)[C@H]1[C@H](O)[C@]3(O)OC2
[1]
  IC50: 2.91 µM
[2]
  IC50: 0.95 µM
[3]
  IC50: 0.88 µM
[4]
  IC50: 2.42 µM

## C=C1C(=O)[C@]23[C@H](OC(C)=O)[C@H]1CC[C@H]2[C@]12C=CC(=O)C(C)(C)[C@H]1[C@H](O)[C@]3(O)OC2
[1]
  IC50: 5.19 µM
[2]
  IC50: 9.41 µM
[3]
  IC50: 4.64 µM
[4]
  IC50: 3.61 µM

## O=c1[nH]cc(F)c(=O)[nH]1 [FLUOROURACIL]
[1]
  IC50: 3.12 µM
[2]
  IC50: 1.75 µM
[3]
  IC50: 3.54 µM
[4]
  IC50: 2.25 µM

## C=C1C(=O)[C@]23[C@H](OC(=O)c4ccc([N+](=O)[O-])cc4)[C@H]1CC[C@H]2[C@]12C=CCC(C)(C)[C@H]1[C@H](O)[C@]3(O)OC2
[1]
  IC50: 6.39 µM
[2]
  IC50: 4.47 µM
[3]
  IC50: 1.7 µM
[4]
  IC50: 5.14 µM

## C=C1C(=O)[C@]23[C@H](O)[C@H]1CC[C@H]2[C@]12C=C[C@H](O)C(C)(C)[C@H]1[C@H](O)[C@]3(O)OC2
[1]
  IC50: 61.1 µM
[2]
  IC50: 303 µM
[3]
  IC50: 41.1 µM
[4]
  IC50: 25.5 µM

## C=C1C(=O)[C@]23[C@H](OC(=O)c4cc(C)ccc4C)[C@H]1CC[C@H]2[C@]12C=CCC(C)(C)[C@H]1[C@H](O)[C@]3(O)OC2
[1]
  IC50: 6.94 µM
[2]
  IC50: 6.14 µM
[3]
  IC50: 4.19 µM
[4]
  IC50: 7.11 µM

## C=C1C(=O)[C@]23[C@H](O)[C@H]1CC[C@H]2[C@@]12CO[C@@]3(O)[C@@H](O)[C@@H]1C(C)(C)C[C@H]1O[C@H]12
[5]
  Activity: inactive
[1]
  IC50: 5.74 µM
[7]
  IC50: 7.74 µM
[2]
  IC50: 5.37 µM
[8]
  IC50: 11.2 µM
[9]
  IC50: 13.7 µM
[10]
  Ratio IC50: <1
[11]
  IC50: 21 µM
[6]
  Activity: inactive
[3]
  IC50: 1.59 µM
[4]
  IC50: 5.77 µM
[12]
  IC50: 21.6 µM
[13]
  IC50: 8.81 µM

## C=C1C(=O)[C@]23[C@H](OC(=O)/C=C/c4ccccc4OC)[C@H]1CC[C@H]2[C@]12C=CCC(C)(C)[C@H]1[C@H](O)[C@]3(O)OC2
[1]
  IC50: 2.46 µM
[7]
  IC50: 4.61 µM
[2]
  IC50: 0.82 µM
[8]
  IC50: 5.53 µM
[9]
  IC50: 6.06 µM
[10]
  Ratio IC50: <1
[11]
  IC50: 8.31 µM
[3]
  IC50: 0.43 µM
[4]
  IC50: 2.22 µM
[12]
  IC50: 6.87 µM
[13]
  IC50: 5.31 µM

## C=C1C(=O)[C@]23[C@H](OC(=O)c4ccccc4C(F)(F)F)[C@H]1CC[C@H]2[C@]12C=CCC(C)(C)[C@H]1[C@H](O)[C@]3(O)OC2
[1]
  IC50: 2.46 µM
[2]
  IC50: 2.66 µM
[3]
  IC50: 2.96 µM
[4]
  IC50: 3.18 µM

## C=C1C(=O)[C@]23[C@H](OC(=O)C4CCCCC4)[C@H]1CC[C@H]2[C@]12C=CCC(C)(C)[C@H]1[C@H](O)[C@]3(O)OC2
[1]
  IC50: 3.6 µM
[2]
  IC50: 5.83 µM
[3]
  IC50: 3.22 µM
[4]
  IC50: 4.06 µM

## C=C1C(=O)[C@]23[C@H](O)[C@H]1CC[C@H]2[C@@]12CO[C@@]3(O)[C@@H](O)[C@@H]1C(C)(C)C[C@H](Cl)[C@H]2O
[5]
  Activity: inactive
[1]
  IC50: 3.18 µM
[7]
  IC50: 5.92 µM
[2]
  IC50: 3.43 µM
[8]
  IC50: 49 µM
[9]
  IC50: 6.96 µM
[10]
  Ratio IC50: <1
[11]
  IC50: 6.54 µM
[6]
  Activity: inactive
[3]
  IC50: 2.3 µM
[4]
  IC50: 1.69 µM
[12]
  IC50: 5.98 µM
[13]
  IC50: 8.8 µM

## C=C1C(=O)[C@]23[C@H](OC(=O)c4c(OC)cccc4OC)[C@H]1CC[C@H]2[C@]12C=CCC(C)(C)[C@H]1[C@H](O)[C@]3(O)OC2
[1]
  IC50: 21.2 µM
[2]
  IC50: 12.5 µM
[3]
  IC50: 6.85 µM
[4]
  IC50: 45.3 µM

## C=C1C(=O)[C@]23[C@H](OC(=O)c4cccc(Cl)c4)[C@H]1CC[C@H]2[C@]12C=CCC(C)(C)[C@H]1[C@H](O)[C@]3(O)OC2
[1]
  IC50: 3.65 µM
[2]
  IC50: 2.8 µM
[3]
  IC50: 2.23 µM
[4]
  IC50: 4.16 µM

## C=C1C(=O)[C@]23[C@H](OC(=O)/C=C/c4cccc([N+](=O)[O-])c4)[C@H]1CC[C@H]2[C@]12C=CCC(C)(C)[C@H]1[C@H](O)[C@]3(O)OC2
[1]
  IC50: 2.47 µM
[2]
  IC50: 1.37 µM
[3]
  IC50: 0.58 µM
[4]
  IC50: 1.77 µM

## C=C1C(=O)[C@]23[C@H](OC(=O)c4ccc(Br)cc4)[C@H]1CC[C@H]2[C@]12C=CCC(C)(C)[C@H]1[C@H](O)[C@]3(O)OC2
[1]
  IC50: 2.01 µM
[7]
  IC50: 3.24 µM
[2]
  IC50: 0.14 µM
[8]
  IC50: 4.73 µM
[9]
  IC50: 5.35 µM
[10]
  Ratio IC50: <1
[11]
  IC50: 5.82 µM
[3]
  IC50: 0.33 µM
[4]
  IC50: 1.06 µM
[12]
  IC50: 6.05 µM
[13]
  IC50: 5.31 µM

## C=C1C(=O)[C@]23[C@H](OC(=O)c4ccnc(Cl)c4)[C@H]1CC[C@H]2[C@]12C=CC(=O)C(C)(C)[C@H]1[C@H](O)[C@]3(O)OC2
[1]
  IC50: 3.76 µM
[2]
  IC50: 5.15 µM
[3]
  IC50: 2.94 µM
[4]
  IC50: 3.3 µM
